“And” between values parts separate entries of the source, which are not always exact repeats. Identical values can stand only once. Each block holds one molecule with its values, some of them ahead of it.
Experiments:
[1] = target: T1, human PRODH2 157–515 (HYPDH) (Homo sapiens, UniProt Q9UF12); test: Inhibition studies, standard o-AB assay; type: biochemical; settings: 600 mM Hyp; for IC50: 5 min preincubation, compound up to 5 mM; for inhibition of HYPDH activity: up to 5 mM
T1 sequence (Q9UF12 81-439 limits assumed): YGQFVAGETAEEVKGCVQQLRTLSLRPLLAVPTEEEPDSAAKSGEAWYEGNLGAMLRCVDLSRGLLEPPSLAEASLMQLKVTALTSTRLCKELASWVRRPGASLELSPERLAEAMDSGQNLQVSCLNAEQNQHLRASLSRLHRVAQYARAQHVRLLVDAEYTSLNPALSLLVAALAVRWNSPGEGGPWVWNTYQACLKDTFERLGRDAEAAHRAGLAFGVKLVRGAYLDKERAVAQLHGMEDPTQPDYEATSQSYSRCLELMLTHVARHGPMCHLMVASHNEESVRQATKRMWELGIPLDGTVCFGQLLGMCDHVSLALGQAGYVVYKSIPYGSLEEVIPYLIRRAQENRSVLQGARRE
Outline: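 Purified PRODH2 157–515 at 200 nM in 50 mM HEPES pH 7.5 with 4 mM o-AB and 200 μM CoQ1 as electron acceptor, 25°C. Test compound (up to 5 mM) was preincubated with enzyme for 5 min, then 600 mM Hyp was added. Product–o-AB adduct was followed at 443 nm. Percent activity versus concentration was fit assuming single-site binding to give IC50. Stocks were aqueous, except one in DMSO (3% final).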

human PRODH2 157–515 [2] = target: T2, human PRODH2 157–515 (Homo sapiens, UniProt Q9UF12); test: Steady-state kinetic analysis with the o-AB assay; type: biochemical; settings: for reaction as substrate: tested at 500 mM
T2 sequence (Q9UF12 81-439 limits assumed): T1 sequence (Q9UF12 81-439 limits assumed)

human PRODH2 157–515 [3] = target: T2, human PRODH2 157–515; test: Steady-state kinetics with ubiquinone analogues as electron acceptors; type: biochemical; settings: for ability to support Hyp turnover as electron acceptor: Triton X-100 included with CoQ4
human PRODH1 = settings: read-out: Kd for sulfite binding; ref [34], [45]; cited from earlier work
human PRODH2 157–515 [4] = target: T2, human PRODH2 157–515; test: Sulfite reactivity; type: binding
Outline: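 The flavin spectrum was recorded until absorbance stabilised, and ΔA455 was fit hyperbolically for Kd. For adduct reversibility, a proline-analogue inhibitor (1–5 mM final) was added and incubated for 30 min before the spectrum was re-acquired.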

[5] = test system: PRODH homologue of Saccharomyces cerevisiae; settings: ref [43], [45]; cited from earlier work
[6] = target: Helicobacter hepaticus PutA; settings: read-out: Kd for sulfite binding; ref [34], [45]; cited from earlier work
E. coli PutA = settings: ref [43], [45]; cited from earlier work
human PRODH2 157–515 [7] = target: T2, human PRODH2 157–515; test: Anaerobic titration with Hyp; type: binding; settings: Kd from anaerobic titration versus Km from o-AB assay

Structure (SMILES): O=C(O)[C@@H]1CC[C@@H](O)C1 [(1R, 3R) 3-OH-cyclopentane carboxylic acid]
IC50 [1]: 2100 ± 100 µM

Structure (SMILES): O=C(O)[C@H]1CC[C@@H](O)C1 [(1S, 3R) 3-OH-cyclopentane carboxylic acid]
inhibition of HYPDH activity [1]: did not cause inhibition
inhibition of HYPDH activity ([1]; listed as (1S, 3R) 3-OH-cyclopentane-COOH): did not inhibit

Structure (SMILES): O=C(O)[C@H]1C[C@@H](O)CN1 (relative stereo) [cis-4-OH-D-proline]
reaction as substrate (human PRODH2 157–515 [2]; 200 μM CoQ1): does not react
inhibition of HYPDH activity [1]: did not cause inhibition

IC50 [1]: 2900 ± 100 µM
Structure (SMILES): O=C(O)c1cc(O)[nH]n1 [5-OH-1H-pyrazole-3-COOH]

Ki (human PRODH2 157–515 [3]): 306 ± 34 µM
ability to support Hyp turnover as electron acceptor (human PRODH2 157–515 [3]; 600 mM Hyp): support Hyp turnover
Structure (SMILES): CC1=CC(=O)c2ccccc2C1=O [Menadione]

Structure (SMILES): O=S([O-])[O-].[Na+].[Na+] [sulfite, sodium sulfite]
Kd (human PRODH1): 10400 µM
time for the spectrum to reach equilibrium (adduct formation) (human PRODH2 157–515 [4]; aerobic, 25 °C): ~ 6 h
Kd (human PRODH2 157–515 [4]; read-out: Kd for sulfite binding, 50 μM PRODH2 157–515, 50 mM potassium phosphate pH 7.6, 25 °C, 6 h equilibration): 64 ± 7.7 µM
sulfite binding [5]: do not bind
Kd [6]: 400 µM
sulfite binding (E. coli PutA): do not bind

saturation of PRODH2 by substrate (human PRODH2 157–515 [2]; up to 750 mM Pro, 200 μM CoQ1): unable to saturate
Structure (SMILES): O=C(O)[C@@H]1CCCN1 [Pro, L-proline]

Structure (SMILES): O=C(O)C1CC(O)CN1 [trans-4-OH-D-proline]
reaction as substrate (human PRODH2 157–515 [2]; 200 μM CoQ1): does not react
inhibition of HYPDH activity [1]: did not cause inhibition

Structure (SMILES): CC1=C(C)C(=O)C(C)=C(C)C1=O [Duroquinone]
ability to support Hyp turnover as electron acceptor (human PRODH2 157–515 [3]; 600 mM Hyp): support Hyp turnover

Structure (SMILES): O=C(O)C1CCCO1 (stereo not shown) [THFA, tetrahydrofuroic acid]
IC50 [1]: 1500 ± 100 µM
reversal of the sulfite adduct (flavin spectrum) (human PRODH2 157–515 [4]; 1–5 mM THFA added, 30 min incubation): returned the flavin spectrum to the oxidized state

kcat (human PRODH2 157–515 [3]; 0–400 μM ubiquinone analogue, 600 mM Hyp, 50 mM HEPES pH 7.5): 0.19 ± 0.01 s⁻¹
Km (human PRODH2 157–515 [3]; 0–400 μM ubiquinone analogue, 600 mM Hyp, 50 mM HEPES pH 7.5, 4 mM o-AB, 200 nM PRODH2 157–515): 124 ± 19 µM
ability to support Hyp turnover as electron acceptor (human PRODH2 157–515 [3]; 600 mM Hyp): support Hyp turnover
Structure (SMILES): COC1=C(OC)C(=O)C(CC=C(C)C)=C(C)C1=O [CoQ1, Coenzyme Q1]

ability to support Hyp turnover as electron acceptor (human PRODH2 157–515 [3]; 600 mM Hyp): inability to use
Structure (SMILES): COC1=C(OC)C(=O)C(C/C=C(\C)CCC=C(C)C)=C(C)C1=O [CoQ2]

ability to support Hyp turnover as electron acceptor (human PRODH2 157–515 [3]; 600 mM Hyp): inability to use
Structure (SMILES): COC1=C(OC)C(=O)C(C/C=C(\C)CC/C=C(\C)CC/C=C(\C)CCC=C(C)C)=C(C)C1=O [CoQ4]

Structure (SMILES): O=C(O)[C@@H]1C[C@@H](O)CN1 [Hyp, trans-4-hydroxy-L-proline]
fold difference in kcat/Km (specificity constant), Hyp over Pro (human PRODH2 157–515 [2]; 200 μM CoQ1): 12 fold and ~ 12 fold
fold lower kcat with O2 than with CoQ1 as electron acceptor (human PRODH2 157–515 [2]; air saturated buffer versus 200 μM CoQ1): ~ 100 fold
fold lower Kd than Km (human PRODH2 157–515 [7]): ~ 1600 fold and 1600 fold

Reference: publication PMC4377293 (The Biochemical journal, 2015)
